The test system of test [1] is MDA-MB-468. Description: Growth inhibition of human MDA-MB-468 cells after 72 hrs by MTT assay. Format: functional. The following applies: MDA-MB-468, 72 h.
Test [2] relates to MDA-MB-231. Description: Growth inhibition of human MDA-MB-231 cells after 72 hrs by MTT assay. It is filed as functional. The settings on record: MDA-MB-231, 72 h.
Test [3] concerns MCF7. The test can be described thus: Growth inhibition of human MCF7 cells after 72 hrs by MTT assay. Format: functional. The settings on record: MCF7, 72 h.
Test [4] has as its system A549. Description: Growth inhibition of human A549 cells after 72 hrs by MTT assay. The settings on record: A549, 72 h. Format: functional.
A short description of test [5]: Inhibition of CREB-mediated gene transcription in human HEK293T cells by renilla luciferase reporter assay. Format: cell-based. The settings on record: HEK-293T. Put shortly:
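HEK 293T cells transfected with pCRE-RLuc, replated after 3 h and attached overnight; compound added, then forskolin (final 10 µM) 30 min later; 5 h at 37 °C.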

Test [6] in a line: Inhibition of KIX domain of CBP interaction with KID domain of CREB after 20-24 hrs by Renilla luciferase complementation assay. The gist of the method:
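RLucC-KIX (20 ng) and KID-RLucN lysate (1.0 µg) per reaction in Renilla lysis buffer with compound, incubated at 4 °C for 20–24 h; residual luminescence read with benzyl-coelenterazine in PBS pH 7.4.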

Molecules are shown by their SMILES.

The values that follow come from ChEMBL document CHEMBL2203129, “Structure-activity relationship studies of naphthol AS-E and its derivatives as anticancer agents by inhibiting CREB-mediated gene transcription” (Bioorg Med Chem, 2012).

With `O=C(Nc1ccccc1Cl)c1cc2ccccc2cc1O`, the GI50 was found to be 6.65 µM in test [1], 17.2 µM in test [2], 2.27 µM in test [3] and 4.83 µM in test [4]. The concentration for half-maximal inhibition (IC50) in test [5] stood at 5.72 µM; in test [6], 5.43 µM.
In the case of `O=C(Nc1ccncc1)c1cc2ccccc2cc1O`, the GI50 in test [1] is 63.4 µM; in test [2], 35.5 µM; in test [3] it was 15.8 µM; in test [4], 25 µM. For the same compound, the IC50 in test [5] was 20.7 µM; in test [6], 16.3 µM.
As for `COc1ccc(NC(=O)c2cc3ccccc3cc2O)cc1`, the 50% growth inhibitory concentration (GI50) in test [1] is 79.3 µM; in test [2], 75.5 µM; in test [3], 6.55 µM; in test [4], 85.7 µM. The IC50 in test [5] and in test [6] was above 50 µM each time.
For the compound `O=C(Nc1cnccn1)c1cc2ccccc2cc1O`, the GI50 in test [1] is 37.6 µM; in test [2] it was above 100 µM; in test [3] it was 17.9 µM; in test [4] it was 33.2 µM. Besides, the values for the IC50 in test [5] and in test [6] were above 50 µM and 20.3 µM, respectively.
On to `O=C(Nc1ccc(F)c(Cl)c1)c1cc2ccccc2cc1O`, for which the GI50 was 0.85 µM in test [1], 2.2 µM in test [2], 6.86 µM in test [3] and 3.65 µM in test [4]. In addition, the IC50 in test [5] came out at 2.29 µM; in test [6] it was 5.13 µM.
For the compound `O=C(Nc1cccc(Cl)c1)c1cc2ccccc2cc1O`, the GI50 in test [1] worked out at 2.58 µM; in test [2] it was 4.91 µM; in test [3], 2.43 µM; in test [4], 3.68 µM. In addition, the IC50 in test [5] was 2.7 µM; in test [6] it was above 50 µM.
As to `O=C(Nc1ccc(F)c(F)c1)c1cc2ccccc2cc1O`, the GI50 stood at 4.19 µM in test [1], 11.6 µM in test [2], 2.09 µM in test [3] and 3.57 µM in test [4]. Moreover, the IC50 was determined as 3.73 µM in test [5] and 2.39 µM in test [6].
As to `Nc1ccc(NC(=O)c2cc3ccccc3cc2O)cc1`, the GI50 was 57.1 µM in test [1], above 100 µM in test [2], 28 µM in test [3] and 51.6 µM in test [4]. For the same compound, the figures for the IC50 in test [5] and in test [6] were above 50 µM and 25.4 µM, respectively.
